Compound activity (PubChem)
PLC-gamma1 inh = inhibitors of human phospholipase C gamma1; inhibition, % at 12.2 µM; 370,000 tested, 0.84% active; P19174; purified PLC-gamma1, fluorogenic substrate, fluorescence; AID 720700; in the data active = inhibition above about 9.5%
PLC-beta3 inh = inhibitors of human phospholipase C beta3; Q01970; Purified PLC-beta3, fluorogenic substrate, fluorescence; inhibition, % at 12.2 µM; 370,000 tested, 0.18% active; AID 720704; in the data active = inhibition above about 11%
HGIII-sPLA2 inh = Inhibits HGIII-sPLA2 liposome hydrolysis, primary screen | Q9NZ20 | QFRET BODIPY PC-A2 liposome hydrolysis, fluorescence | inhibition, % at 12.2 µM | 370,000 tested, 0.56% active | AID 743126;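 active = inhibition above mean plus 3 SD of compounds lying within the high and low control bounds, cut at about 19% in these data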
Target sequence (Q9NZ20 whole entry, looked up): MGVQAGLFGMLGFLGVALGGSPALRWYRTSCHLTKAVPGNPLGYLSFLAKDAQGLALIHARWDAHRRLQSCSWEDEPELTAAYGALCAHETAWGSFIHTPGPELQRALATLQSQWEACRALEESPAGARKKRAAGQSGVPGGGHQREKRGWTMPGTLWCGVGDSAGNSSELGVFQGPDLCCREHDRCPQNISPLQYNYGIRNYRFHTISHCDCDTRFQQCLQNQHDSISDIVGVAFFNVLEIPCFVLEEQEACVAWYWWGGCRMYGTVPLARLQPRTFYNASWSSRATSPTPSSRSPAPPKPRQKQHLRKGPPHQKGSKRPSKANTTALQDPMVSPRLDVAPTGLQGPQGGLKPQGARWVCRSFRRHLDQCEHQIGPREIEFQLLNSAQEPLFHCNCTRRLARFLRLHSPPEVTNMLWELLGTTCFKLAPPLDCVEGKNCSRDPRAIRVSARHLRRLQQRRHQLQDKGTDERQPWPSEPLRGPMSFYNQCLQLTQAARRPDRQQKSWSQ
Tb MetRS inh = blocks T. brucei methionyl-tRNA synthetase activity. 360,000 tested, 0.4% active. AID 624268. inhibition, % at 11.9 µM. purified T. brucei MetRS, ATP depletion, Kinase-Glo luminescence;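 active = inhibition above a per-plate cutoff of the control wells' mean inhibition plus 3 SD, cut at about 5.5% in these data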
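Material: T. brucei methionyl-tRNA synthetase, purified; reagent: substrates ATP, L-methionine and bulk Escherichia coli tRNA; dosing: 11.9 µM single point; timing: 15 min plus 2 h at 25 °C; detection: luminescence of leftover ATP; evaluation: % inhibition; control set: DMSO-only wells as low control; replicates: singlicate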
TbMetRS confirm = confirmation of Trypanosoma brucei MetRS inhibitors | 1,400 tested, 93% active | AID 624412 | T. brucei MetRS enzyme, luminescence (ATP depletion) | shares compounds with Tb MetRS inh | inhibition, % at 11.9 µM; in the data active = inhibition above about 7%
Jurkat cytotox = counter-screen for T. brucei MetRS inhibitors: Jurkat cell cytotoxicity | shares compounds with Tb MetRS inh | Jurkat cells viability, ATP luminescence | inhibition, % at 8.3 µM | 1,400 tested, 12% active; in the data active = inhibition above about 15%
Tb MetRS inh FP = T. brucei MetRS inhibition, orthogonal assay; shares compounds with Tb MetRS inh; purified T. brucei MetRS, fluorescence polarization; AID 651607; inhibition, % at 11.9 µM; 1,400 tested, 44% active; in the data active = inhibition above about 17%
Numbers stand for hits; i = inactive; nt = no result given. Most compounds without a hit are left out; they make up all but 1.9% or so of the library.

SMILES	PLC-gamma1 inh	PLC-beta3 inh	HGIII-sPLA2 inh	Tb MetRS inh	TbMetRS confirm	Jurkat cytotox	Tb MetRS inh FP
COC(=O)[C@@]12CCCCC=C1N(CCc1ccc(Cl)cc1)C(=O)[C@H]2CC(=O)NCC12CC3CC(CC(C3)C1)C2	i	i	i	nt	nt	nt	nt
O=C1CC(N(CCc2ccccc2)C(=S)Nc2ccccc2)C(=O)N1c1ccc(F)cc1 (stereo not given)	i	i	i	23	32	i	i
CN(CC(=O)Nc1c(Cl)cccc1Cl)C(=O)c1ccc(-n2cncn2)c([N+](=O)[O-])c1	i	i	i	i	nt	nt	nt
CC(C)(C)c1ccc(OCCCC(=O)NNC(=O)c2ccccc2O)cc1	i	i	i	i	nt	nt	nt
CCc1ccccc1NC(=O)CNC(=O)c1ccc(-n2cncn2)c([N+](=O)[O-])c1	i	i	i	18	47	i	23
Cn1c(CC(=O)Nc2ccccc2F)nnc1SCC(=O)NC1CCCCC1	i	i	i	79	i	i	i
N#Cc1nc(COc2ccc(Cl)cc2Cl)oc1N1CCOCC1	i	i	i	11	22	i	i
CCn1c2ccccc2c2cc(NC(=O)c3coc(=O)c(Br)c3)ccc21	i	i	i	i	nt	nt	nt
O=C(NCc1nc2ccccc2[nH]1)C1=C[C@H](c2coc3ccccc3c2=O)C[C@H](OCCCCO)O1	i	i	i	16.6	52.7	i	18.3
Cc1ccccc1/C=N/Nc1nc2ccccc2[nH]1	i	i	i	i	nt	nt	nt
CC(C)C[C@H](NC(=O)c1nc[nH]c1C(=O)NCC(=O)OCc1ccccc1)C(=O)OCc1ccccc1	i	i	i	i	nt	nt	nt
O=C1[C@@H]2Cc3c([nH]c4ccccc34)C(c3cccc([N+](=O)[O-])c3)N2C(=O)CN1C1CCN(Cc2ccccc2)CC1 (stereo not given in full)	i	i	i	91	94	i	74
COc1ccc(C(C#N)=Cc2ccc(OC)c(OC)c2)cc1	i	i	i	i	nt	nt	nt
O=C(CSc1nnc2ccc(-c3ccccc3)nn12)NCC1CCCO1 (stereo not given)	i	i	i	i	nt	nt	nt
CCN(CC)S(=O)(=O)c1ccc(NC(=O)COc2cccc(-n3cnnn3)c2)cc1	i	i	i	i	nt	nt	nt
COc1ccc(NC(=O)N(Cc2cc3cc(C)ccc3[nH]c2=O)CC2CCCO2)cc1 (stereo not given)	i	i	i	12	49	i	17
S=C(NCc1ccccc1)N1CCCCC1	i	i	i	i	nt	nt	nt
Cc1ccccc1-n1cc(-c2ccc(Br)cc2)nc1SCC(N)=O	i	i	i	28.6	39.1	i	23.2
COC(=O)[C@]12C[C@H](CC(=O)N3CCCCC3)C(=O)N(Cc3ccc4c(c3)OCO4)C1=C[C@H](C(C)(C)C)O[C@@H]2C	i	i	i	nt	nt	nt	nt
COc1ccc(-c2csc(NC(=S)NC(=O)c3ccco3)n2)cc1	i	i	i	i	nt	nt	nt
C=C(C)/C=C1/C(Cc2ccccc2)N(CC2CC2)C(=N)N1C(=O)OCc1ccccc1 (stereo not given)	i	i	i	nt	nt	nt	nt
O=C(C1=C[C@@H](c2ccc(Br)cc2)C[C@@H](OCCCCO)O1)N1CCN(Cc2ccc3c(c2)OCO3)CC1	i	i	i	9.0	31	i	i
CCCCNC(=S)N(CCN(CC)CC)Cc1cc2cc3c(cc2[nH]c1=O)OCO3	i	i	i	8.8	16	i	i
COC(=O)[C@]12C[C@H](CC(=O)NCc3ccc(OC)c(OC)c3)C(=O)N(Cc3ccc(Cl)cc3Cl)C1=C[C@H](C(C)(C)C)O[C@@H]2C	i	i	i	nt	nt	nt	nt
Cc1ccc(NC(=O)CN(C)Cc2nc3ccccc3c(=O)[nH]2)c(Br)c1	i	i	i	i	nt	nt	nt
SMILES	PLC-gamma1 inh	PLC-beta3 inh	HGIII-sPLA2 inh	Tb MetRS inh	TbMetRS confirm	Jurkat cytotox	Tb MetRS inh FP
COC(=O)C1=C(C)N(C)C(=NCc2ccccc2C(F)(F)F)NC1CCc1ccccc1 (stereo not given)	i	i	i	nt	nt	nt	nt
CC(=O)Oc1ccc2c(=O)c(/C=N/c3cc(=O)[nH]c(=S)[nH]3)coc2c1	i	i	i	8.0	13	i	i
COc1ccc(N2CCN(C(=O)CCCCn3c(=O)[nH]c4ccsc4c3=O)CC2)cc1	i	i	i	6.7	13	i	i
O=C(C1=C[C@@H](c2csc3ccccc23)C[C@@H](OCCCCO)O1)N1CCN(Cc2ccc3c(c2)OCO3)CC1	i	i	i	12	48	i	27
Nc1nc2cc3ccccc3cc2[nH]c1=O	i	i	i	6.3	5.8	i	i
O=C(c1cccnc1)N1CCN(c2ccc([N+](=O)[O-])cc2Cl)CC1	i	i	i	5.8	16.5	i	i
